Test results reported in ChEMBL document CHEMBL1138335, “New N-arachidonoylserotonin analogues with potential "dual" mechanism of action against pain” (J Med Chem, 2007).
Calls of active or inactive are those of the source. The calls are words filed in the database; no cut-off is given here.

Assays:
[1] = target: T1, Fatty-acid amide hydrolase 1 (Rattus norvegicus, UniProt P97612); assay: Inhibition of rat brain FAAH assessed by measuring [14C]anandamide hydrolysis after 30 mins
T1 sequence (P97612 whole entry): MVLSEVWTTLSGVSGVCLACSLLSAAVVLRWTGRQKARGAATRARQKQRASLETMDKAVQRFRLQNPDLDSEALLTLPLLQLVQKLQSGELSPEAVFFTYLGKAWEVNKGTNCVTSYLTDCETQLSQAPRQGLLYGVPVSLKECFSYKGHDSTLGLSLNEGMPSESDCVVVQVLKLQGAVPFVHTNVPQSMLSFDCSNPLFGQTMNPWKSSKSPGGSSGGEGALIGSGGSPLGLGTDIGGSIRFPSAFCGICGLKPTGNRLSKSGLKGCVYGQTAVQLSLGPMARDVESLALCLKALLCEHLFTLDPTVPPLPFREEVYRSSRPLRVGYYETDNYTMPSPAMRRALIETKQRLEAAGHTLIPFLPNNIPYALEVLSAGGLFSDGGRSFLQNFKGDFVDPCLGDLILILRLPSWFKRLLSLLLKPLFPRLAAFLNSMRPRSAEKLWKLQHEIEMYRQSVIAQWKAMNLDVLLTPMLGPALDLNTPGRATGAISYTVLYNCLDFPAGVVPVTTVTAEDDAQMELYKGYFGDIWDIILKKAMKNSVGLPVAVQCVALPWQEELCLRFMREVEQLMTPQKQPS

[2] = target: Transient receptor potential cation channel subfamily V member 1 (Homo sapiens, UniProt Q8NER1); assay: Antagonist activity at human recombinant TRPV1 receptor expressed in HEK293 cells assessed as inhibition of capsaicin-induced intracellular calcium elevation; assay type: functional, cell-based
Sequence of Transient receptor potential cation channel subfamily V member 1 (Q8NER1 whole entry): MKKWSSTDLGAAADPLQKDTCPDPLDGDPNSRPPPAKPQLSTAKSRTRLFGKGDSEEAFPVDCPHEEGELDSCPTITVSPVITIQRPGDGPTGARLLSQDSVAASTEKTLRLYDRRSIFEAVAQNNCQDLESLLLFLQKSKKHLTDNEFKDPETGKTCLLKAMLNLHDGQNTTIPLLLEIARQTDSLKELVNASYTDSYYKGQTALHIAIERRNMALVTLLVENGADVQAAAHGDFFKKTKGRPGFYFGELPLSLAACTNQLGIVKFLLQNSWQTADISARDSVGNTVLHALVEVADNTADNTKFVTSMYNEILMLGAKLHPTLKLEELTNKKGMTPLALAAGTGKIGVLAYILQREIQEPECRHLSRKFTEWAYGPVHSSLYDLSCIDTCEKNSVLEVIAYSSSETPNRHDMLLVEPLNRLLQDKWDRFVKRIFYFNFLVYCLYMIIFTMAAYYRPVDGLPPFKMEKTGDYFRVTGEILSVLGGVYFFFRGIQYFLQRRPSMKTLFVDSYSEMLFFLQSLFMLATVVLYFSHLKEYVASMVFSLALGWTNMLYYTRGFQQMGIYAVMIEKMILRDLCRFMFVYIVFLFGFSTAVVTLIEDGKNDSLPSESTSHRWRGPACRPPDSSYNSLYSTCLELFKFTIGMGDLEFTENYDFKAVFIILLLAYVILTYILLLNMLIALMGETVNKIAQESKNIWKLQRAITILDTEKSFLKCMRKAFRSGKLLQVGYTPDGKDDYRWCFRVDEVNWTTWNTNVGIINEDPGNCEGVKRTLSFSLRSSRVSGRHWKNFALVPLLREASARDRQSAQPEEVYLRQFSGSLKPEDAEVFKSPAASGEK
Procedure, shortened: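 Stably transfected HEK293 cells grown in MEM with nonessential amino acids, 10% FCS, 0.2 mM glutamine, 37 °C. Plated on poly-L-lysine a day before. Loaded 2 h at 25 °C with 4 µM Fluo-3 AM, washed, trypsinized, resuspended in Tyrode pH 7.4.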

Mus musculus = assay: Antinociceptive activity in ip dosed mouse assessed as inhibition of formalin-induced hyperalgesia; assay type: functional, organism-based
Procedure, shortened: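 Mice given compound ip 15 min before 1.25% formalin into the dorsal hind paw (n = 8–10 per group). Doses were 0.3–5 or 1–10 mg/kg. Some groups also got AM251 or AM630 (3 mg/kg ip) or I-RTX (0.1–0.2 mg/kg ip) 5 min earlier. Lifting, licking, flinching and similar behaviour timed every 5 min for 60 min. IC50 estimated at 40 min post-formalin.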

RBL-2H3 = assay: Inhibition of anandamide uptake in RBL-2H3 cells upto 25 uM after 5 mins by anandamide membrane transport assay; assay type: functional, cell-based; settings: Rattus norvegicus
[3] = target: T2, Fatty-acid amide hydrolase 1 (Rattus norvegicus) (UniProt P97612); settings: at 50 µM
T2 sequence (whole entry): T1 sequence (P97612 whole entry)

| IC50 [1] | IC50 [2] | IC50 (Mus musculus) | Structure (SMILES) | Activity (RBL-2H3) | inhibition [3] |
| --- | --- | --- | --- | --- | --- |
| 50 µM | > 10 µM | – | CCCCCc1cccc(-c2cccc(CCCC(=O)NCCc3c[nH]c4ccc(O)cc34)c2)c1 | – | – |
| > 50 µM | 0.43 µM | 5 mg/kg | O=C(Cc1cccc(-c2ccccc2)c1)NCCc1c[nH]c2ccc(O)cc12 | – | – |
| > 50 µM | > 10 µM | – | CCCCC/C=C\C/C=C\CCCCCCCCOC(=O)NCCc1c[nH]c2ccc(O)cc12 | – | – |
| > 50 µM | 0.72 µM | – | O=C(NCCc1c[nH]c2ccc(O)cc12)Nc1cccc(-c2ccccc2)c1 | – | – |
| > 50 µM | 2.57 µM | – | CCCCCCCC/C=C\CCCCCCCC(=O)NCCc1c[nH]c2ccc(O)cc12 | – | – |
| 10 µM | 0.95 µM | – | CCCCC/C=C\C/C=C\C/C=C\CCCCC(=O)NCCc1c[nH]c2ccc(O)cc12 | – | – |
| 30 µM | 0.68 µM | – | O=C(CCCCCCCCc1ccccc1)NCCc1c[nH]c2ccc(O)cc12 | – | – |
| 0.5 µM | > 10 µM | 4 mg/kg | O=C(NCCc1c[nH]c2ccc(O)cc12)Oc1cccc(-c2ccccc2)c1 | inactive | – |
| 2.2 µM | > 10 µM | – | O=C(NCCc1c[nH]c2ccc(O)cc12)Oc1cccc(C(F)(F)F)c1 | – | – |
| > 50 µM | > 10 µM | – | O=C(NCCc1ccc(Cl)cc1)NCCc1c[nH]c2ccc(O)cc12 | – | – |
| > 50 µM | > 10 µM | – | CC/C=C\C/C=C\C/C=C\CCCCCCCCOC(=O)NCCc1c[nH]c2ccc(O)cc12 | – | – |
| > 50 µM | 9.12 µM | – | O=C(CCCCCCc1ccccc1)NCCc1c[nH]c2ccc(O)cc12 | – | – |
| 1.8 µM | > 10 µM | – | O=C(NCCc1c[nH]c2ccc(O)cc12)Oc1cccc(I)c1 | – | – |
| – | – | – | C=C(C)[C@]12C[C@@H](C)[C@@]34O[C@](Cc5ccccc5)(O[C@@H]1[C@@H]3C=C(COC(=O)Cc1cc(I)c(O)c(OC)c1)C[C@]1(O)C(=O)C(C)=C[C@@H]41)O2 | – | < 10% |
| 34 µM | 2.13 µM | – | O=C(CCCCCCCc1ccccc1)NCCc1c[nH]c2ccc(O)cc12 | – | – |
| 10 µM | > 10 µM | – | O=C(NCCc1c[nH]c2ccc(O)cc12)Oc1ccc2ccccc2c1 | inactive | – |
| 50 µM | 3.8 µM | – | CC(C)(C)c1ccc(CNC(=O)NCCc2c[nH]c3ccc(O)cc23)cc1 | – | – |

| IC50 [1] | IC50 [2] | IC50 (Mus musculus) | Structure (SMILES) | Activity (RBL-2H3) | inhibition [3] |
| --- | --- | --- | --- | --- | --- |
| > 50 µM | 2.63 µM | – | CCCCCc1cccc(NC(=O)NCCc2c[nH]c3ccc(O)cc23)c1 | – | – |
| 3.6 µM | 2.4 µM | – | CCCCCc1cccc(OC(=O)NCCc2c[nH]c3ccc(O)cc23)c1 | inactive | – |
| > 50 µM | > 10 µM | – | O=C(CCCCC1CCSS1)NCCc1c[nH]c2ccc(O)cc12 (racemic) | – | – |
| 50 µM | > 10 µM | – | CCCCCc1ccc2ccc(CCCC(=O)NCCc3c[nH]c4ccc(O)cc34)cc2c1 | – | – |
| 1.17 µM | > 10 µM | – | O=C(NCCc1c[nH]c2ccc(O)cc12)Oc1ccc(OCc2ccccc2)cc1 | inactive | – |
| > 50 µM | 0.76 µM | – | CCCCCCCCCCC(=O)NCCc1c[nH]c2ccc(O)cc12 | – | – |
| > 50 µM | > 10 µM | – | O=C(NCCc1ccccc1)NCCc1c[nH]c2ccc(O)cc12 | – | – |
| > 50 µM | 2.82 µM | – | CCCCC/C=C\C/C=C\C/C=C\C/C=C\CCCCOC(=O)NCCc1c[nH]c2ccc(O)cc12 | – | – |
| 1.9 µM | > 10 µM | – | O=C(NCCc1c[nH]c2ccc(O)cc12)Oc1cccc(Cl)c1 | – | – |
| > 50 µM | > 10 µM | – | CCCCC/C=C\C/C=C\C/C=C\CCCCCOC(=O)NCCc1c[nH]c2ccc(O)cc12 | – | – |
| > 50 µM | > 10 µM | – | O=C(NCCc1ccc(Oc2ccccc2)cc1)NCCc1c[nH]c2ccc(O)cc12 | – | – |
| 10 µM | 0.47 µM | – | CC/C=C\C/C=C\C/C=C\CCCCCCCC(=O)NCCc1c[nH]c2ccc(O)cc12 | – | – |
| > 50 µM | 0.24 µM | – | CCCCCc1cccc(CC(=O)NCCc2c[nH]c3ccc(O)cc23)c1 | – | – |
| > 50 µM | 0.74 µM | – | CCCCCCCCCCCC(=O)NCCc1c[nH]c2ccc(O)cc12 | – | – |
| > 50 µM | > 10 µM | – | O=C(NCCc1ccc(-c2ccccc2)cc1)NCCc1c[nH]c2ccc(O)cc12 | – | – |
| 30 µM | 1.82 µM | – | CCCCC/C=C\C/C=C\CCCCCCCC(=O)NCCc1c[nH]c2ccc(O)cc12 | – | – |

| Structure (SMILES) | IC50 [1] | IC50 [2] | IC50 (Mus musculus) | Activity (RBL-2H3) | inhibition [3] |
| --- | --- | --- | --- | --- | --- |
| O=C(NCCc1c[nH]c2ccc(O)cc12)Oc1ccc(I)cc1 | 5 µM | > 10 µM | – | – | – |
| CC(C)(C)c1ccc(OC(=O)NCCc2c[nH]c3ccc(O)cc23)cc1 | > 10 µM | 5.25 µM | – | – | – |
| O=C(NCCc1c[nH]c2ccc(O)cc12)Oc1ccc(C(F)(F)F)cc1 | 6.4 µM | > 10 µM | – | – | – |
| CC(C)(C)c1cccc(OC(=O)NCCc2c[nH]c3ccc(O)cc23)c1 | 3.7 µM | > 10 µM | – | – | – |
| CCCCC/C=C\C/C=C\C/C=C\C/C=C\CCCC(=O)NCCc1c[nH]c2ccc(O)cc12 | 8 µM | 0.27 µM | 0.5 mg/kg | – | – |
| O=C(NCCc1c[nH]c2ccc(O)cc12)Oc1ccc(Cl)cc1 | 6.8 µM | > 10 µM | – | – | – |
